Results collected from several papers.
Action: inhibitor
CDK5 with p35: Cyclin-dependent kinase 5, with p35 (CDK5, Homo sapiens, UniProt Q00535)
CDK5 with p25: Cyclin-dependent kinase 5, with p25 (CDK5, Homo sapiens, UniProt Q00535)
CDK5: Cyclin-dependent kinase 5 (CDK5, Homo sapiens, UniProt Q00535)

| Structure (SMILES) | target | read-out | technique | cells | tested at | inhibition [%] |
| --- | --- | --- | --- | --- | --- | --- |
| COc1cc2ncnc(Nc3ccc(Oc4ccccc4)c(C)c3C)c2cc1OC | CDK5 with p35 | enzyme activity |  |  | 1 µM | -1 |
| Cc1ccc(-n2nc(C(C)(C)C)cc2NC(=O)Nc2ccc(OCCN3CCOCC3)c3ccccc23)cc1 | CDK5 with p25 | enzyme activity |  |  | 10 µM | 1 |
| CN1CC(Oc2cnc(C#N)cc2-c2ccn3nc(NC(=O)C4CC4)cc3c2)C1 | CDK5 with p35 | enzyme activity |  |  | 1 µM | 12 |
| CN(C)C1CCN(CC#Cc2nn(C3CCCC3)c3nc(NCc4ccccc4)ncc23)C1 (stereo not drawn) | CDK5 with p25 | enzyme activity | FRET |  | 0.1 µM | 1 |
| COc1cc2ncnc(Nc3ccc(Oc4ccccc4)cc3C)c2cc1OC | CDK5 with p25 | enzyme activity |  |  | 1 µM | 7 |
| COc1cc(-c2cc(-c3ccc(N4CCNCC4)cc3)cnc2C)cc(OC)c1OC | CDK5 | enzyme activity |  |  | 0.1 µM | 2 |
| Cc1ccc(Nc2nccc(N(C)c3ccc4c(C)n(C)nc4c3)n2)cc1S(N)(=O)=O | CDK5 with p25 | enzyme activity |  |  | 10 µM | 44 |
| CCN1CCN(Cc2ccc(NC(=O)c3ccc(C)c(Oc4ccnc5[nH]ccc45)c3)cc2C(F)(F)F)CC1 | CDK5 | target engagement in cells | chemoproteomics | Huh-7 | 10 µM | -42.6 |
| CCOc1cc(-c2nncn2C)ccc1Nc1ncc2cc(C)nc(NCC(C)(C)C)c2n1 | CDK5 with p25 | enzyme activity | FRET |  | 1 µM | 49 |
| Nc1nc(Nc2ccc(S(N)(=O)=O)cc2)sc1C(=O)c1ccccc1[N+](=O)[O-] | CDK5 | enzyme activity |  |  | 0.1 µM | 95 to 96 |
| CNCc1ccc(-c2cc(-c3nc(-c4ccc(S(=O)(=O)C(C)C)cc4)cnc3N)on2)cc1 | CDK5 with p35 | enzyme activity |  |  | 2 µM | 16 |
| CC[C@H](C)[C@H](NC(=O)[C@H](CCC(N)=O)NC(=O)[C@H](CC(C)C)NC(=O)[C@H](CCSC)NC(=O)[C@H](CCCCN)NC(=O)[C@H](CO)NC(=O)[C@H](CO)NC(=O)[C@H](CCSC)NC(=O)[C@H](CC(C)C)NC(=O)[C@H](CC(N)=O)NC(=O)[C@@H](NC(=O)[C@@H](NC(=O)[C@H](CO)NC(=O)[C@H](CC(C)C)NC(=O)[C@H](CS)NC(=O)[C@H](CCCNC(=N)N)NC(=O)[C@H](CC(=O)O)NC(=O)[C@H](Cc1c[nH]c2ccccc12)NC(=O)[C@H](Cc1ccccc1)NC(=O)[C@H](C)NC(=O)[C@H](CCC(=O)O)NC(=O)[C@@H](N)CCCCN)C(C)C)[C@@H](C)CC)C(=O)N[C@@H](CC(N)=O)C(=O)N[C@@H](C)C(=O)O | CDK5 with p25 | enzyme activity | radiometric |  | 250 µM | 59 |
